Results as given in ChEMBL document CHEMBL1140336, “Synthesis, structure-activity relationships, and biological evaluation of fatty alcohol phosphates as lysophosphatidic acid receptor ligands, activators of PPARgamma, and inhibitors of autotaxin” (J Med Chem, 2005).

Legend:
[1] = target: T1, Lysophosphatidic acid receptor 3 (Homo sapiens, UniProt Q9UBY5); assay: (§1) Inhibition of LPA-induced calcium transients in RH7777 rat hepatoma cells expressing LPA3 receptor; format: functional, cell-based
T1 sequence (Q9UBY5 whole entry): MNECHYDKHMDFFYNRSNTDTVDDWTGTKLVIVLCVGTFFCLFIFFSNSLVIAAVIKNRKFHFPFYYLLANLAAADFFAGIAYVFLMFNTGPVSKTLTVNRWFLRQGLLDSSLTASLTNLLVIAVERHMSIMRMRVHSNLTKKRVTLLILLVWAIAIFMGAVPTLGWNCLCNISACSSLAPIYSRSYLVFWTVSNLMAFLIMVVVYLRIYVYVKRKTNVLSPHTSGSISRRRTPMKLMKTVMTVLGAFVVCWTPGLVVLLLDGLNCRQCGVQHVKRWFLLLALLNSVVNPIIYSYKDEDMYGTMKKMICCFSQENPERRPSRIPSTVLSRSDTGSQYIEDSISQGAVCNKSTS
Outline: (§2)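 Fura-2 Ca2+ assay. RH7777 cells stably expressing LPA1, LPA2 or LPA3, or PC-3 cells (endogenous LPA1-3), seeded at 50000 cells/well on poly-D-lysine and grown overnight. Serum-starved in modified Krebs, pH 7.4, for 6-8 h (PC-3: 12 h), then Fura-2 AM loaded for 35 min. Compound added at 15 s; wells read 80-120 s. Transient taken as peak minus baseline 340/380 ratio. Antagonism: LPA 18:1 coapplied; highest concentration 30 μM.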

[2] = target: T1, Lysophosphatidic acid receptor 3; assay: Binding affinity for Lysophosphatidic acid receptor 3 expressed in RH7777 rat hepatoma cells; format: cell-based; outline: as §2
[3] = target: T2, Lysophosphatidic acid receptor 2 (Homo sapiens, UniProt Q9HBW0); assay: (§3) Inhibition of LPA-induced calcium transients in RH7777 rat hepatoma cells expressing LPA2 receptor; format: functional, cell-based
T2 sequence (Q9HBW0 whole entry): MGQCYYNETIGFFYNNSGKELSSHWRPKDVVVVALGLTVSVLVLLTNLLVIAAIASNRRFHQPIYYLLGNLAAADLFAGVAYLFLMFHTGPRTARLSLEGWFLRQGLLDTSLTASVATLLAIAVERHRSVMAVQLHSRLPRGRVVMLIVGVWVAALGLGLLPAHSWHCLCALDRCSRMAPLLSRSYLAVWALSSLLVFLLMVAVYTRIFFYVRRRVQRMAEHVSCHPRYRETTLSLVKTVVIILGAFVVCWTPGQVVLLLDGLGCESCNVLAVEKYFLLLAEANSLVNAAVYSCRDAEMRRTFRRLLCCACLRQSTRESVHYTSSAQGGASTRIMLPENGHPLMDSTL

[4] = target: T3, Lysophosphatidic acid receptor 1 (Homo sapiens, UniProt Q92633); assay: (§4) Inhibition of LPA-induced calcium transients in RH7777 rat hepatoma cells expressing LPA1 receptor; No effect; format: functional, cell-based; outline: as §2
T3 sequence (Q92633 whole entry): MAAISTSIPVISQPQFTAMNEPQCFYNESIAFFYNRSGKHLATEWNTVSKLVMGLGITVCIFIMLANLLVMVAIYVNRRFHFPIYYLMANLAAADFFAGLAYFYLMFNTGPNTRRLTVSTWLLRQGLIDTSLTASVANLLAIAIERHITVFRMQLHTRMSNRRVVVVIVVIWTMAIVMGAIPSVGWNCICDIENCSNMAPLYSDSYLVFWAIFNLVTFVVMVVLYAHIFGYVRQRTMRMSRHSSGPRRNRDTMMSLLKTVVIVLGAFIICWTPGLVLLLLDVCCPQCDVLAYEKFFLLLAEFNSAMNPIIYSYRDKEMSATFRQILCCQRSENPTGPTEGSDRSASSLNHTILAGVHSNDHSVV

[5] = target: T2, Lysophosphatidic acid receptor 2; assay: Inhibition of LPA-induced calcium transients in RH7777 rat hepatoma cells expressing LPA2 receptor; No effect; format: functional, cell-based; outline: as §2
[6] = target: T1, Lysophosphatidic acid receptor 3; assay: Inhibition of LPA-induced calcium transients in RH7777 rat hepatoma cells expressing LPA3 receptor; No effect; format: functional, cell-based; outline: as §2
[7] = target: T3, Lysophosphatidic acid receptor 1; assay: (§5) Inhibition of LPA-induced calcium transients in RH7777 rat hepatoma cells expressing LPA1 receptor; format: functional, cell-based; outline: as §2
Homo sapiens [8] = species: Homo sapiens; assay: Concentration of compound (after 5 min of addition) that induce LPA expressed in human platelets; format: functional
Outline: (§6)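 Washed human platelets, aspirin-treated and isolated with apyrase, at 4 × 10^5/μL in HEPES buffer pH 7.4, stirred at 37 °C. Lipids given as BSA complexes (4:1). Shape change read as the fall in light transmission in an aggregometer. […] Mean ± SD across different donors.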

Homo sapiens [9] = species: Homo sapiens; assay: Inhibitory concentration of compound (after 5 min of incubation) against LPA human platelets
Homo sapiens [10] = species: Homo sapiens; assay: Maximal shape change of human platelets induced by the compound; format: functional; outline: as §6
[11] = target: T3, Lysophosphatidic acid receptor 1; assay: Binding affinity for Lysophosphatidic acid receptor 1 expressed in RH7777 rat hepatoma cells; format: cell-based; outline: as §2
[12] = Inhibition of LPA-induced calcium transients in PC-3 cells; format: functional, cell-based, Homo sapiens
Outline: (§7)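 PC-3 human prostate cancer cells, which express LPA1-3 endogenously, 50000 cells/well. Serum-starved 12 h in modified Krebs, loaded with Fura-2 AM, read in a FlexStation. Ca2+ transient = 340/380 ratio peak minus baseline. Agonism (Emax as % of maximal LPA 18:1 response) and inhibition of LPA-induced transients were measured.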

[13] = Binding affinity for Lysophosphatidic acid receptor in PC-3 cells; format: cell-based, Homo sapiens; outline: as §2
[14] = target: T2, Lysophosphatidic acid receptor 2; assay: Binding affinity for Lysophosphatidic acid receptor 2 expressed in RH7777 rat hepatoma cells; format: cell-based; settings: rh7777
[15] = target: T3, Lysophosphatidic acid receptor 1; assay: as §4; format: functional, cell-based; remark: listed apart in the source
[16] = Percent maximal efficacy in PC-3 cells; format: functional, Homo sapiens; outline: as §7
[17] = target: T1, Lysophosphatidic acid receptor 3; assay: as §1; format: functional, cell-based; remark: listed apart in the source
[18] = target: T3, Lysophosphatidic acid receptor 1; assay: as §5; format: functional, cell-based; remark: listed apart in the source
[19] = target: T3, Lysophosphatidic acid receptor 1; assay: Inhibition of LPA-induced calcium transients in RH7777 rat hepatoma cells expressing LPA1 receptor; Not effect; format: functional, cell-based; outline: as §2
[20] = target: T2, Lysophosphatidic acid receptor 2; assay: as §3; format: functional, cell-based; outline: as §2; remark: listed apart in the source
[21] = Homo sapiens, PC-3, read-out: IC50

Row | Structure (SMILES) | IC50 [1] [nM] | Ki [2] [nM] | EC50 [4] | IC50 [5] | EC50 [6] | IC50 [7] [nM] | EC50 (Homo sapiens [8]) [nM] | IC50 [12, 21] [nM] | EC50 [5] | Emax (Homo sapiens [10]) [%] | Ki [13] [nM] | IC50 [15] | also measured
1 | Cc1noc(-c2ccc(CSCCC(=O)O)cc2)c1NC(=O)OC(C)c1ccccc1Cl (stereo not drawn) | 301 | 148 | Not Active | Not Active | Not Active | 762 | – | 3380 | Not Active | – | 1740 | – | Ki [14]: Not Active; Ki [11]: 425 nM
2 | CCCCCCCCCCCCOP(O)(O)=S [THIOPHOSPHORIC ACID DODECYL ESTER] | – | – | Not Active | Not Active | Not Active | – | – | 2840 | – | – | 1300 | Not Active | –
3 | CCCCCCCCCCCCP(=O)(O)O | 654 | 303 | Not Active | Not Active | Not Active | – | – | 2640 | Not Active | – | 1270 | Not Active | –
4 | CCCCCCCC/C=C/CCCCCCCC(=O)OCC(O)COP(=O)(O)O (stereo not drawn) [OLEOYL] | – | – | – | – | – | – | 9 | – | – | 120 | – | – | –
5 | CCCCCCCC/C=C/CCCCCCCCOP(O)(O)=S | – | – | – | Not Active | – | – | 16 | – | – | 1.12 | – | Not Active | Emax [16]: 30%; EC50 [17]: 546 nM; IC50 (Homo sapiens [9]): 18 nM; EC50 [3]: 244 nM; IC50 [6]: Not Active; EC50 [18]: 193 nM
6 | CCCCCCCC(=O)OC[C@H](COP(=O)(O)OP(=O)(O)O)OC(=O)CCCCCCC | 454 | 202 | – | Not Active | Not Active | 5500 | – | – | Not Active | – | – | – | EC50 [19]: Not Active; Ki [11]: 4300 nM
7 | CCCCCCCCCCCCCCC(F)(F)P(=O)(O)O | – | – | Not Active | Not Active | Not Active | – | – | – | – | – | – | – | –
8 | CCCCCCCCCCCCCCOP(O)(O)=S [THIOPHOSPHORIC ACID TETRADECYL ESTER] | – | – | Not Active | Not Active | Not Active | – | – | – | – | – | – | Not Active | EC50 [12]: Not Active; IC50 ([12]; pc-3): Not Active

More lines, main results first:

Row | IC50 [1] [nM] | Ki [2] [nM] | EC50 [4] | IC50 [5] | EC50 [6] | IC50 [7] [nM] | EC50 (Homo sapiens [8]) [nM] | IC50 [12, 21] [nM] | EC50 [5] | Structure (SMILES) | Emax (Homo sapiens [10]) [%] | Ki [13] [nM] | IC50 [15] | also measured
9 | 103 | 40 | Not Active | Not Active | Not Active | – | – | – | – | CC/C=C/CCCCCCCCCCOP(=O)(O)O | – | – | – | EC50 [3]: 4100 nM
10 | 128 | 61 | Not Active | Not Active | Not Active | 2800 | 250 | – | – | CCCCCCCCCCCCOP(=O)(O)O [PHOSPHORIC ACID MONODODECYL ESTER] | 94 | – | – | IC50 (Homo sapiens [9]): 160 nM; Ki [11]: 1350 nM
11 | 32 | 27 | Not Active | Not Active | Not Active | > 10000 | 1500 | 916 | – | CC/C=C/CCCCCCCCOP(=O)(O)O | 89 | 390 | – | EC50 [20]: 717 nM; IC50 (Homo sapiens [9]): 700 nM
12 | – | – | Not Active | Not Active | Not Active | – | – | – | Not Active | CCCCCCCC/C=C/CCCCCCCCOP(=O)(O)O | – | – | Not Active | Emax [16]: 11%; IC50 [6]: Not Active
13 | 96 | 58 | Not Active | Not Active | Not Active | – | – | 241 | – | CCCC/C=C/CCCCCCCCOP(=O)(O)O | – | 123 | – | EC50 [3]: 397 nM
